Results gathered from unrelated publications.
Lines come from different studies, so protocols differ.
Target: Casein kinase I isoform alpha (CSNK1A1, Homo sapiens, UniProt P48729)

Cc1cnc(Nc2ccc(C(=O)N3CCC(N4CCCC4)CC3)cc2)nc1-c1cc2ccccc2s1
remaining binding (binding, competition with immobilised ligand; 1 µM): 60%

FC(F)(F)Oc1cccc(-c2cnc3ccc(-c4ccncc4)nn23)c1
remaining binding (cell-free assay, competition with immobilised ligand; 5 µM): 52%

F[C@@H]1CCN(c2nccc(-c3cnn4ncccc34)n2)C1
remaining binding (binding; 1 µM): 90%

O=C(Nc1c[nH]nc1C(=O)NC1CCNCC1)c1cc(F)cc(F)c1
remaining binding (binding, competition with immobilised ligand; 1 µM): 75%

CS(=O)(=O)NCC[C@H](NC(=O)c1cncc2c1cnn2-c1ccc(F)cc1)c1ccnc(S(C)(=O)=O)c1
remaining binding (cell-free assay, competition with immobilised ligand; 1 µM): 100%

c1cncc(-c2cccc(Nc3nccc(NC4CCCCC4)n3)c2)c1
remaining binding (binding, competition with immobilised ligand; 10 µM): 71%

CS(=O)(=O)c1cc(C2(NC(=O)c3cncc4c3cnn4-c3ccc(F)cc3)CC2)ccn1
remaining binding (cell-free assay, competition with immobilised ligand; 1 µM): 96%

CC1CCCN1c1nccc(-c2cnn3ncccc23)n1 (stereo not shown)
remaining binding (binding; 1 µM): 100%

CNC(=O)[C@@H]1CC[C@@H](n2c(-c3ccc4cnccc4c3)nc3ccc(C(=O)NCc4cccc(C(N)=O)c4)cc32)C1
remaining binding (binding, competition with immobilised ligand; 1 µM): 99%

Nc1ncc2c(n1)-c1c([nH]c3ccc(C#CC4CC4)cc13)CCCC2
remaining binding (binding, competition with immobilised ligand; 1 µM): 93%

CN(C)c1nccc(-c2cnc3ncccn23)n1
remaining binding (binding; 1 µM): 36%

Cn1nc(C(F)(F)F)cc1-c1cnc(N2CCc3cc(S(=O)(=O)Nc4c(F)cc(Cl)cc4F)cc(N4CCCC4=O)c32)nc1
remaining binding (cell-free assay, competition with immobilised ligand; 1 µM): 86%

CN(C)c1nccc(-c2cnn3ncccc23)n1
remaining binding (binding; 1 µM): 60%

O=C(N1CCS(=O)(=O)CC1)N1C[C@H](c2ccc(OC(F)(F)F)cc2)C[C@H](c2nc(C3CC3)no2)C1
remaining binding (cell-free assay, competition with immobilised ligand; 1 µM): 100%

O=C(c1ccc(Nc2ncc(Cl)c(-c3cc4ccccc4s3)n2)cc1)N1CCC(N2CCCC2)CC1
remaining binding (binding, competition with immobilised ligand; 1 µM): 67%

COc1cnc(Nc2cccc(S(N)(=O)=O)c2)nc1N1CCN(c2ccccc2)C(=O)C1
remaining binding (binding, competition with immobilised ligand; 1 µM): 93%

C[C@H]1CCN(c2nccc(-c3cnn4ncccc34)n2)C1
remaining binding (binding; 1 µM): 47%

CNC(=O)Nc1ccc2c(c1)CC[C@@]21OC(=O)N(CC(=O)N(Cc2ccc(F)cc2)[C@@H](C)C(F)(F)F)C1=O
remaining binding (cell-free assay, competition with immobilised ligand; 1 µM): 93%

CN(c1nccc(-c2cnn3ncccc23)n1)C1CC1
remaining binding (binding; 1 µM): 88%

O=C(NCCCN1CCOCC1)c1ccc(Nc2nccc(-c3cc4ccccc4s3)n2)cc1
remaining binding (binding, competition with immobilised ligand; 1 µM): 74%

N[C@@H]1CCN(c2nccc(-c3cnn4ncccc34)n2)C1
remaining binding (binding; 1 µM): 12%

CS(=O)(=O)N1CCCC(NC(=O)[C@H](CCC2CCCCC2)NC(=O)c2ccc(CNc3ncnc4c3nnn4-c3ccccc3)cc2)C1 (stereo partly shown)
remaining binding (cell-free assay, competition with immobilised ligand; 0.1 µM): 99%
